# According to ChEMBL document CHEMBL1141347, “Heptaketides from Corynespora sp. inhabiting the cavern beard lichen, Usnea cavernosa: first report of metabolites of an endolichenic fungus” (J Nat Prod, 2007):
# Calls of active or inactive are those of the source. The rule behind the calls is not given here.
# Tests used:
# PC-3M [1] = assay: Inhibition of human PC3M cell migration by wound-healing assay; assay type: functional, cell-based
# MDA-MB-231 [2] = assay: Inhibition of human MDA-MB-231 cell migration by wound-healing assay; assay type: functional, cell-based
# PC-3M [3] = assay: Inhibition of human PC3M cell migration at 10 uM by wound-healing assay; assay type: functional, cell-based
# Procedure, shortened: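 PC-3M scratch wound-healing migration assay with compound at 10 µM over 40 h. DMSO negative and LY294002 positive controls.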
# MDA-MB-231 [4] = assay: Effect on cell viability of human MDA-MB-231 cells at 5 uM by microscopy based assay; assay type: functional
# Procedure, shortened: (§1)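 Cells exposed during wound-healing assay, then stained with a live/dead kit. Live cells fluoresce green from esterase conversion of calcein AM to calcein; ethidium homodimer 1 enters membrane-damaged cells, giving red fluorescence on nucleic acid binding. Imaged by microscopy. Controls: DMSO (background), LY294002 7.5 µM, 0.1% saponin for 10 min (death).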
# PC-3M [5] = assay: Inhibition of human PC3M cell migration at 5 uM by wound-healing assay; assay type: functional, cell-based
# [6] = Antiproliferative activity against human PC3M cells after 40 hrs by MTT assay; assay type: functional, cell-based; conditions: PC-3M
# PC-3M [7] = assay: Effect on cell viability of human PC3M cells at 5 uM by microscopy based assay; assay type: functional; procedure, shortened: as §1
# MDA-MB-231 [8] = assay: Effect on cell viability of human MDA-MB-231 cells at 5 uM by flow cytometry; assay type: functional, cell-based
# Procedure, shortened: (§2)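 Cells harvested straight from wound-healing assays by trypsinisation, washed twice with PBS, stained with ViaCount Flex reagent and run on a Guava EasyCyte flow cytometer, with EasyFit analysis separating viable cells from dead cells and debris. DMSO background control, 70% methanol death control, LY294002 control.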
# PC-3M [9] = assay: Effect on cell viability of human PC3M cells at 5 uM by flow cytometry; assay type: functional, cell-based; procedure, shortened: as §2
# MDA-MB-231 [10] = assay: Inhibition of human MDA-MB-231 cell migration at 5 uM by wound-healing assay; assay type: functional, cell-based
compound,measurement,setting,value
COc1cc(OC)c2c(c1)C(=O)C1=C(C2=O)C(O)OC(C)=C1 (configuration not stated),Activity,PC-3M [1],inactive
same,Activity,MDA-MB-231 [2],inactive
COc1cc(OC)c2c(OC(C)=O)c3c(c(OC(C)=O)c2c1)C=C(C)OC3,Activity,PC-3M [1],inactive
same,Activity,MDA-MB-231 [2],inactive
COc1cc(OC)c2c(c1)C(=O)C1=C(CO[C@@](C)(O)C1)C2=O,Activity,PC-3M [3],Active
COc1cc(OC)c2c(O)c3c(c(OC(C)=O)c2c1)C[C@](C)(O)OC3,Activity,PC-3M [1],inactive
same,Activity,MDA-MB-231 [2],inactive
COc1cc(OC)c2c(O)c3c(c(OC(C)=O)c2c1)C=C(C)OC3,Activity,PC-3M [1],inactive
same,Activity,MDA-MB-231 [2],inactive
COc1cc(OC)c2c(c1)C(=O)C1=C(COC(C)=C1)C2=O [DEHYDROHERBARIN],Activity,MDA-MB-231 [4],inactive
same,Activity,PC-3M [5],Active
same,IC25,[6],2200 nM
same,IC50,[6],3500 nM
same,Activity,PC-3M [7],inactive
same,Activity,MDA-MB-231 [8],inactive
same,Activity,PC-3M [9],inactive
same,Activity,MDA-MB-231 [10],Active
